# Screening results from PubChem BioAssay.
# Only some compounds are listed: those with a hit (about 3.8% of all), similar ones and a draw of the others.
# Kir21 block = inhibitors of mouse Kir2.1 inward-rectifier potassium channel; AID 1672, 2009; HEK293-Kir2.1, FluxOR thallium flux fluorescence; active compounds read low; B-score at 10 µM; hit rate 0.85% among 310,000;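 active means fluorescence ratio B-score at or below minus 3 SD of library scores, with starting-brightness B-score within 2 SD, cut at about -4.2 in these data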;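 further: channel flux triggered by added potassium and thallium sulfate stimulus; B-score of peak minus minimum fluorescence over baseline after thallium stimulus; more negative B-score means stronger Kir2.1 block with less thallium influx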
# KCNK9 inh = KCNK9 potassium channel inhibitors, primary screen, HEK293 cells, thallium flux; FluxOR thallium flux fluorescence; active compounds read low; B-score at 10 µM; hit rate 1.2% among 310,000;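 active means ratio B-score over 3 SD below the library mean, with starting fluorescence within 5 SD of its mean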;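 further: negative B-score means less thallium flux so channel inhibition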
# KCNQ1 block = inhibitors of human KCNQ1 channel, primary screen, cell-based, thallium flux, high-throughput. hit rate 1.3% among 310,000. AID 2642, 2010. CHO-K1 KCNQ1, FluxOR thallium flux fluorescence; active compounds read high. Potassium voltage-gated channel subfamily KQT member 1 (Homo sapiens), P51787. B-score at 10 µM;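 active means compounds whose thallium flux B-score, printed positive for inhibition, exceeds three library SD while starting fluorescence stays within three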;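 further: channel opened by potassium depolarization with thallium stimulus after 20 min compound exposure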
# hERG rescue = hERG rescue from dofetilide block, primary screen, cell-based, CHO-hERG, FluxOR thallium flux, dofetilide IC70. Voltage-gated inwardly rectifying potassium channel KCNH2 (Homo sapiens), Q12809. dofetilide IC70 present. activation (rescue from dofetilide block), less the hit threshold, % at 10 µM. hit rate 0.51% among 310,000;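 active means activation above the mean of controls blocked by dofetilide plus 5 SD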;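 further: thallium influx through hERG after potassium depolarization seen as dye fluorescence rise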
# Target sequence (Q12809 whole entry, looked up): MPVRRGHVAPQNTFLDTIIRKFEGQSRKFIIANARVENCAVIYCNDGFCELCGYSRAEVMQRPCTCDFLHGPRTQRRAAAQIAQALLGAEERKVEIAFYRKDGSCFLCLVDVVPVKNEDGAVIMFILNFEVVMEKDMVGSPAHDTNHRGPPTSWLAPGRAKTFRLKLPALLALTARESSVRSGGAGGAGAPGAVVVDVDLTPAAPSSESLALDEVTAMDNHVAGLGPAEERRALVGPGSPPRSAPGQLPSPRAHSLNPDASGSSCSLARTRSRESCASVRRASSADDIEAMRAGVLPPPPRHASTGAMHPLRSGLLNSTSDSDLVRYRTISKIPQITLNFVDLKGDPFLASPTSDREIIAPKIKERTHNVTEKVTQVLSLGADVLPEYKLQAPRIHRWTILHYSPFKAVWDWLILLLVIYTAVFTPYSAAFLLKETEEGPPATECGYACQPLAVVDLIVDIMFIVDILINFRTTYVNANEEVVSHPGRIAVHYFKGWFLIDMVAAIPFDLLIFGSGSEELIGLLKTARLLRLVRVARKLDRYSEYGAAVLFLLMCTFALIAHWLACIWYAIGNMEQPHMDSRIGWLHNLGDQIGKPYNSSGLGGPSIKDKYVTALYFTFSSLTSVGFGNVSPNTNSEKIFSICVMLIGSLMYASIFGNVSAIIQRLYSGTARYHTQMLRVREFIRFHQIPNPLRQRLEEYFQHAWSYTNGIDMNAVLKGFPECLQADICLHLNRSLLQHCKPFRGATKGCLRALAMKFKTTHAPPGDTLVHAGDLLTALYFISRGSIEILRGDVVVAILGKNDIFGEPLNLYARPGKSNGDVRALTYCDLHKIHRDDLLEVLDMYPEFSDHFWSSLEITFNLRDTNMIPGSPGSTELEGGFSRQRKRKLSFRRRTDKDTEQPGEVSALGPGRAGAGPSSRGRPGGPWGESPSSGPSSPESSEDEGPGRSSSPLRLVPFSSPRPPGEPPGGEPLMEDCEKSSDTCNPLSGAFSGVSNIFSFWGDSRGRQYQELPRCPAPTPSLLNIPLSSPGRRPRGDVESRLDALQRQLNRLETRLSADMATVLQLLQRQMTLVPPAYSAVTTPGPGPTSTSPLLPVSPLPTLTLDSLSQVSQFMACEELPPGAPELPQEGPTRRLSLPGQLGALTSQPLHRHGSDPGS
# KCNQ1 pot = potentiators or activators of KCNQ1 channel, primary screen, cell-based, thallium flux, high-throughput. CHO-K1 KCNQ1, thallium flux FluxOR fluorescence; active compounds read high. B-score at 10 µM. hit rate 0.35% among 310,000. AID 2648, 2010;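 active means fluorescence ratio B-score, a plate-corrected score, at least three library SD, with initial intensity B-score within 5 SD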
#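 Material: CHO-K1 cells stably expressing KCNQ1. Medium: assay buffer for compound exposure, DMSO matched across wells. Reagent: K+/Tl+ depolarizing stimulus. Compound dosing: single-concentration screen. Times: 37 °C overnight plating, 90-min dark dye load, 20-min compound pretreatment. Technique: FluxOR Tl+ flux fluorescence.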
# KCNK3 block = human KCNK3 channel inhibitors, primary screen, CHO cells, FluxOR thallium flux, B-score. Potassium channel subfamily K member 3 (Homo sapiens), O14649. FluxOR fluorescence; active compounds read low. B-score at 10 µM. hit rate 0.84% among 340,000;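 active means B-score under library mean minus 4 SD, starting fluorescence ratio at most library mean plus 5 SD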;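 further: more negative B-score means stronger inhibition of thallium flux through KCNK3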
# KCNK3 confirm = retest of human KCNK3 channel inhibitors, confirmation, CHO cells, FluxOR thallium flux, triplicate; shares compounds with KCNK3 block; FluxOR fluorescence; 0% buffer, 100% carvedilol maximal block; ratio percent of control, % at 10 µM; hit rate 99% among 2,400;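 active means ratio percent of control, averaged over triplicates, above buffer control mean plus 5 SD, cut at about 64% in these data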;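 further: ratio is the fluorescence rise from min to max over baseline after thallium stimulus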
# KCNK3 noninduced = thallium flux inhibition in non-induced cells, primary screen, counter-screen for KCNK3 inhibitor project, cell-based, non-induced KCNK3 line, FluxOR thallium, triplicate. shares compounds with KCNK3 block. non-induced KCNK3 parental cells; active compounds read low. thallium flux ratio (lower = more inhibition) at 10 µM. hit rate 40% among 2,400. AID 651747, 2012;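 active means thallium flux ratio, averaged over three wells, more than 5 SD below the buffer control mean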;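 further: host cells are CHO cells without KCNK3 induction; ratio is peak minus trough fluorescence over baseline then normalized to buffer controls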
# * marks the source's active call; other numbers are inactive results; i = inactive; . = not tested or not shown.
SMILES,Kir21 block,KCNK9 inh,KCNQ1 block,hERG rescue,KCNQ1 pot,KCNK3 block,KCNK3 confirm,KCNK3 noninduced
CCCSc1nc(NCc2ccco2)c2c3c(sc2n1)COC(C)(C)C3,0.41,i,6*,-11,i,-9.6*,108*,i
Cc1cc(NC(=O)c2cc3cccc([N+](=O)[O-])c3[nH]2)ccc1F,0.05,i,11*,-8,i,-13*,126*,0.14*
Cn1c(-c2c(N)n(CCc3ccccc3)c3nc4ccccc4nc23)nc2ccccc21,0.07,-7.8*,13*,-19,i,-8.8*,158*,0.1*
O=C(O)/C=C\C(=O)Nc1ccc(N2CCN(c3ccc(Cl)cc3)CC2)cc1,1.1,i,i,-1,i,i,.,.
CSCC[C@H](NC(=O)c1ccc(Cl)c(S(=O)(=O)N2CCCC2)c1)c1nc2ccccc2[nH]1,-0.09,i,i,0,i,-11*,107*,i
COc1ccc(C)cc1Cn1nnc2ccccc21,-0.32,i,i,-3,i,i,.,.
Cc1nc(SC2CC(=O)N(c3cc(Cl)cc(Cl)c3)C2=O)nc2c1CCCC2 (centres undefined),-1.5,i,i,3,i,-9.8*,105*,0.16*
COc1ccc(CCNC(=O)c2ccc(S(=O)(=O)N3CCCCC3)cc2)cc1,.,.,.,.,.,i,.,.
CCCOc1ccc(C2NC(=S)NC(C)=C2C(=O)c2ccccc2)cc1OC (centres undefined),-0.05,i,i,-11,i,-9.8*,97*,i
CCOC(=O)Cc1nn(Cc2ccccc2)c(=O)c2ccccc12,-1.8,i,i,-15,i,-9.9*,109*,0.15*
COc1ccc(C2Nc3ccccc3C(=O)N2c2ccc(C)cc2)cc1Cn1cc([N+](=O)[O-])cn1 (centres undefined),2,i,i,-15,i,-8.8*,105*,i
CCc1nc(SCC(=O)c2ccc3c(c2)OCCO3)c2ccccc2n1,-1,i,i,-10,i,i,.,.
Cc1csc2c(N3CCC(C(=O)O)CC3)ncnc12,1.5,i,i,-4,i,i,.,.
O=C(NCc1ccco1)C(c1ccncc1)N(C(=O)Cn1nnc2ccccc21)c1ccccc1F (centres undefined),-0.71,i,i,-8,i,i,.,.
Cn1c(SCC(=O)N2CCCc3ccccc32)nc2cccnc21,-0.98,i,i,-13,i,i,.,.
CC(=O)NCC(=O)OCC(=O)c1ccc(Br)cc1,0.55,i,i,-6,i,i,.,.
O=C(COc1ccc(Br)cc1CNCCc1ccccc1)NCc1ccccc1,-3,i,7*,-28,i,-11*,102*,i
COc1ccc(/C=N/NC(=O)c2cccs2)c2ccccc12,3.6,i,i,-14,i,-11*,115*,0.15*
COc1cc(C(=S)N2CCOCC2)ccc1OC(=O)c1ccccc1C,1.2,i,i,-6,i,-8.8*,90*,i
COCC(C)NC(=O)c1cc2cccc([N+](=O)[O-])c2[nH]1 (centres undefined),0.03,i,i,-9,i,i,.,.
CCN1CCN(c2c(/C=C3\SC(=S)N(Cc4ccco4)C3=O)c(C)c(C#N)c(=O)n2C)CC1,-1.8,i,7*,-37,i,-16*,141*,0.089*
